Data reported in ChEMBL document CHEMBL4339192, “De Novo Designed Amphipathic α-Helical Antimicrobial Peptides Incorporating Dab and Dap Residues on the Polar Face To Treat the Gram-Negative Pathogen, Acinetobacter baumannii” (J Med Chem, 2019).
Values after ≈ are worked out from the molar mass of the structure shown. Where a SMILES comes first, the peptide text is derived from it. [ ]: non-standard residue; d: D form. Dab = NCC[C@H](N)C(=O)O

Tests used:
Acinetobacter baumannii [1] = assay: Antibacterial activity against Acinetobacter baumannii 649 measured after 24 hrs in presence of 25% human serum by microtiter dilution method; type: functional; settings: Acinetobacter baumannii, 649, 24 h
How it was run: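 Blood strain 649 was tested by MH broth microdilution with and without 25% (v/v) human serum added to the medium. The test used a final inoculum of 5 × 10^5 cfu/mL and incubation at 37 °C. The ratio is the MIC in serum over the MIC in MH alone.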

[2] = Therapeutic index, ratio of HC50 for human RBC to MIC for polymyxin B/colistin-resistant Acinetobacter baumannii M89963; type: toxicity; settings: human red blood cells, read-out: TI
How it was run: (§1)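 T.I. = HC50/MIC. For HC50, peptide (quantified by amino acid analysis) was two-fold serially diluted over 12 concentrations up to 1000 μg/mL. It was incubated with 1% fresh human erythrocytes in PBS, pH 7.4, for 18 h at 37 °C. After 800g centrifugation, hemoglobin was read at 570 nm against water (100%) and no-peptide (0%) controls. HC50 came from a lysis-versus-concentration plot, average of 3 replicates.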

Acinetobacter baumannii [3] = assay: Antibacterial activity against Acinetobacter baumannii 649 measured after 24 hrs by microtiter dilution method; type: functional; settings: Acinetobacter baumannii, 649, 24 h
How it was run: (§2)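 Broth microdilution in Mueller-Hinton (MH) medium. […] Plates were incubated 24 h at 37 °C. MIC was the lowest peptide concentration that inhibited growth, based on three sets of replicates.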

[4] = Therapeutic index, ratio of HC50 for human RBC to MIC for polymyxin B/colistin-resistant Acinetobacter baumannii M89955; type: toxicity; settings: human red blood cells, read-out: TI; how it was run: as §1
[5] = Therapeutic index, ratio of HC50 for human RBC to MIC for polymyxin B/colistin-resistant Acinetobacter baumannii M89953; type: toxicity; settings: human red blood cells, read-out: TI; how it was run: as §1
[6] = Therapeutic index, ratio of HC50 for human RBC to MIC for polymyxin B/colistin-resistant Acinetobacter baumannii M89951; type: toxicity; settings: human red blood cells, read-out: TI; how it was run: as §1
[7] = Therapeutic index, ratio of HC50 for human RBC to MIC for polymyxin B/colistin-resistant Acinetobacter baumannii M89952; type: toxicity; settings: human red blood cells, read-out: TI; how it was run: as §1
[8] = Therapeutic index, ratio of HC50 for human RBC to MIC for polymyxin B/colistin-resistant Acinetobacter baumannii M89949; type: toxicity; settings: human red blood cells, read-out: TI; how it was run: as §1
[9] = Hemolytic activity against human RBC measured after 18 hrs by spectrophotometric method; type: ADME, cell-based, Erythrocyte; settings: human red blood cells (erythrocytes)
How it was run: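 Peptide (amount by amino acid analysis), two-fold serial dilutions at 12 concentrations up to 1000 μg/mL, with 1% human erythrocytes in PBS pH 7.4, 37 °C, 18 h. Unlysed cells removed by centrifugation (800g); hemoglobin read at 570 nm. Water-lysed cells = 100%, no-peptide cells = 0%. HC50 from plot of % lysis vs concentration (μM), average of 3 replicates.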

[10] = Therapeutic index, ratio of HC50 for human RBC to MIC for polymyxin B/colistin-resistant Acinetobacter baumannii M89941; type: toxicity; settings: human red blood cells, read-out: TI; how it was run: as §1
Acinetobacter baumannii [11] = assay: Antibacterial activity against Acinetobacter baumannii isolate 1001611 measured after 24 hrs by microtiter dilution method; type: functional; settings: isolate 1001611, 24 h; how it was run: as §2
Acinetobacter baumannii [12] = assay: Antibacterial activity against Acinetobacter baumannii isolate 1007660 measured after 24 hrs by microtiter dilution method; type: functional; settings: isolate 1007660, 24 h; how it was run: as §2
Acinetobacter baumannii [13] = assay: Antibacterial activity against Acinetobacter baumannii isolate 1021371 measured after 24 hrs by microtiter dilution method; type: functional; settings: isolate 1021371, 24 h; how it was run: as §2
Acinetobacter baumannii [14] = assay: Antibacterial activity against Acinetobacter baumannii isolate 952654 measured after 24 hrs by microtiter dilution method; type: functional; settings: isolate 952654, 24 h; how it was run: as §2
Acinetobacter baumannii [15] = assay: Antibacterial activity against Acinetobacter baumannii isolate 9383370 measured after 24 hrs by microtiter dilution method; type: functional; settings: isolate 9383370, 24 h; how it was run: as §2
Acinetobacter baumannii [16] = assay: Antibacterial activity against Acinetobacter baumannii isolate 961997 measured after 24 hrs by microtiter dilution method; type: functional; settings: isolate 961997, 24 h; how it was run: as §2
Acinetobacter baumannii [17] = assay: Antibacterial activity against Acinetobacter baumannii isolate 1002956 measured after 24 hrs by microtiter dilution method; type: functional; settings: isolate 1002956, 24 h; how it was run: as §2
Acinetobacter baumannii [18] = assay: Antibacterial activity against Acinetobacter baumannii isolate 977751 measured after 24 hrs by microtiter dilution method; type: functional; settings: isolate 977751, 24 h; how it was run: as §2
Acinetobacter baumannii [19] = assay: Antibacterial activity against Acinetobacter baumannii isolate 1035166 measured after 24 hrs by microtiter dilution method; type: functional; settings: isolate 1035166, 24 h; how it was run: as §2
Acinetobacter baumannii [20] = assay: Antibacterial activity against Acinetobacter baumannii isolate 1010282 measured after 24 hrs by microtiter dilution method; type: functional; settings: isolate 1010282, 24 h; how it was run: as §2
Acinetobacter baumannii [21] = assay: Antibacterial activity against Acinetobacter baumannii isolate 1010245 measured after 24 hrs by microtiter dilution method; type: functional; settings: isolate 1010245, 24 h; how it was run: as §2
Acinetobacter baumannii [22] = assay: Antibacterial activity against Acinetobacter baumannii isolate 1017395 measured after 24 hrs by microtiter dilution method; type: functional; settings: isolate 1017395, 24 h; how it was run: as §2
Acinetobacter baumannii [23] = assay: Antibacterial activity against Acinetobacter baumannii isolate 968886 measured after 24 hrs by microtiter dilution method; type: functional; settings: isolate 968886, 24 h; how it was run: as §2
Acinetobacter baumannii [24] = assay: Antibacterial activity against Acinetobacter baumannii isolate 964304 measured after 24 hrs by microtiter dilution method; type: functional; settings: isolate 964304, 24 h; how it was run: as §2
Acinetobacter baumannii [25] = assay: Antibacterial activity against Acinetobacter baumannii isolate 963659 measured after 24 hrs by microtiter dilution method; type: functional; settings: isolate 963659, 24 h; how it was run: as §2
Acinetobacter baumannii [26] = assay: Antibacterial activity against Acinetobacter baumannii isolate 963618 measured after 24 hrs by microtiter dilution method; type: functional; settings: isolate 963618, 24 h; how it was run: as §2
Acinetobacter baumannii [27] = assay: Antibacterial activity against Acinetobacter baumannii isolate 1018887 measured after 24 hrs by microtiter dilution method; type: functional; settings: isolate 1018887, 24 h; how it was run: as §2
Acinetobacter baumannii [28] = assay: Antibacterial activity against Acinetobacter baumannii isolate 1035794 measured after 24 hrs by microtiter dilution method; type: functional; settings: isolate 1035794, 24 h; how it was run: as §2
Acinetobacter baumannii [29] = assay: Antibacterial activity against Acinetobacter baumannii isolate 981650 measured after 24 hrs by microtiter dilution method; type: functional; settings: isolate 981650, 24 h; how it was run: as §2
Acinetobacter baumannii [30] = assay: Antibacterial activity against Acinetobacter baumannii isolate 965463 measured after 24 hrs by microtiter dilution method; type: functional; settings: isolate 965463, 24 h; how it was run: as §2
Acinetobacter baumannii [31] = assay: Antibacterial activity against polymyxin B/colistin-resistant Acinetobacter baumannii M89963 measured after 24 hrs by microtiter dilution method; type: functional; settings: M89963, 24 h; how it was run: as §2
Acinetobacter baumannii [32] = assay: Antibacterial activity against polymyxin B/colistin-resistant Acinetobacter baumannii M89955 measured after 24 hrs by microtiter dilution method; type: functional; settings: M89955, 24 h; how it was run: as §2
Acinetobacter baumannii [33] = assay: Antibacterial activity against polymyxin B/colistin-resistant Acinetobacter baumannii M89953 measured after 24 hrs by microtiter dilution method; type: functional; settings: M89953, 24 h; how it was run: as §2
Acinetobacter baumannii [34] = assay: Antibacterial activity against polymyxin B/colistin-resistant Acinetobacter baumannii M89952 measured after 24 hrs by microtiter dilution method; type: functional; settings: M89952, 24 h; how it was run: as §2
Acinetobacter baumannii [35] = assay: Antibacterial activity against polymyxin B/colistin-resistant Acinetobacter baumannii M89951 measured after 24 hrs by microtiter dilution method; type: functional; settings: M89951, 24 h; how it was run: as §2
Acinetobacter baumannii [36] = assay: Antibacterial activity against polymyxin B/colistin-resistant Acinetobacter baumannii M89949 measured after 24 hrs by microtiter dilution method; type: functional; settings: M89949, 24 h; how it was run: as §2
Acinetobacter baumannii [37] = assay: Antibacterial activity against polymyxin B/colistin-resistant Acinetobacter baumannii M89941 measured after 24 hrs by microtiter dilution method; type: functional; settings: M89941, 24 h; how it was run: as §2

In the case of `CC(=O)N[C@H](CCCCN)C(=O)N[C@H](CC(C)C)C(=O)N[C@@H](CCN)C(=O)N[C@H](CO)C(=O)N[C@H](CC(C)C)C(=O)N[C@H](CC(C)C)C(=O)N[C@@H](CCN)C(=O)N[C@@H](C(=O)N[C@H](CC(C)C)C(=O)N[C@H](CO)C(=O)N[C@@H](CCN)C(=O)N[C@H](C)C(=O)N[C@H](CCCCN)C(=O)N[C@H](C)C(=O)N[C@H](C)C(=O)N[C@H](CCCCN)C(=O)N[C@H](CC(C)C)C(=O)N[C@@H](CCN)C(=O)N[C@@H](C(=O)N[C@H](CC(C)C)C(=O)N[C@H](CC(C)C)C(=O)N[C@@H](CCN)C(=O)N[C@H](C)C(=O)N[C@H](CC(C)C)C(=O)N[C@H](CO)C(=O)N[C@H](CO)C(N)=O)[C@H](C)O)[C@H](C)O` (Ac-[dK][dL][Dab][dS][dL][dL][Dab][dT][dL][dS][Dab][dA][dK][dA][dA][dK][dL][Dab][dT][dL][dL][Dab][dA][dL][dS][dS]-NH2), the MIC (Acinetobacter baumannii [1]) is reported as 0.7 µM, the selectivity ratio [2] is reported as over 1010 and the MIC (Acinetobacter baumannii [3]) is reported as 0.4 µM (≈ 1.07 µg/mL). It also gave a selectivity ratio [4] of over 1010, a selectivity ratio [5] of over 1010 and a selectivity ratio [6] of over 1010. The selectivity ratio [7] was over 1010, the selectivity ratio [8] was over 1010 and the HC50 at 18 h [9] was over 708 µM. It also gave a selectivity ratio [10] of over 1010, an MIC (Acinetobacter baumannii [11]) of 0.4 µM (≈ 1.07 µg/mL) and an MIC (Acinetobacter baumannii [12]) of 0.4 µM (≈ 1.07 µg/mL). It also gave an MIC (Acinetobacter baumannii [13]) of 0.4 µM (≈ 1.07 µg/mL), an MIC (Acinetobacter baumannii [14]) of 0.4 µM (≈ 1.07 µg/mL) and an MIC (Acinetobacter baumannii [15]) of 0.7 µM (≈ 1.88 µg/mL). The MIC (Acinetobacter baumannii [16]) was 1.5 µM (≈ 4.03 µg/mL), the MIC (Acinetobacter baumannii [17]) was 0.4 µM (≈ 1.07 µg/mL) and the MIC (Acinetobacter baumannii [18]) was 0.7 µM (≈ 1.88 µg/mL). It also gave an MIC (Acinetobacter baumannii [19]) of 0.7 µM (≈ 1.88 µg/mL), an MIC (Acinetobacter baumannii [20]) of 0.7 µM (≈ 1.88 µg/mL) and an MIC (Acinetobacter baumannii [21]) of 0.4 µM (≈ 1.07 µg/mL). For the same molecule, the MIC (Acinetobacter baumannii [22]) was 0.7 µM (≈ 1.88 µg/mL), the MIC (Acinetobacter baumannii [23]) was 0.7 µM (≈ 1.88 µg/mL) and the MIC (Acinetobacter baumannii [24]) was 0.7 µM (≈ 1.88 µg/mL). It also gave an MIC (Acinetobacter baumannii [25]) of 0.7 µM (≈ 1.88 µg/mL), an MIC (Acinetobacter baumannii [26]) of 0.4 µM (≈ 1.07 µg/mL) and an MIC (Acinetobacter baumannii [27]) of 0.7 µM (≈ 1.88 µg/mL). For the same molecule, the MIC (Acinetobacter baumannii [28]) was 0.7 µM (≈ 1.88 µg/mL), the MIC (Acinetobacter baumannii [29]) was 0.4 µM (≈ 1.07 µg/mL) and the MIC (Acinetobacter baumannii [30]) was 0.7 µM (≈ 1.88 µg/mL). The MIC (Acinetobacter baumannii [31]) was 0.7 µM (≈ 1.88 µg/mL), the MIC (Acinetobacter baumannii [32]) was 0.7 µM (≈ 1.88 µg/mL) and the MIC (Acinetobacter baumannii [33]) was 1.4 µM (≈ 3.76 µg/mL). The MIC (Acinetobacter baumannii [34]) was 0.7 µM (≈ 1.88 µg/mL), the MIC (Acinetobacter baumannii [35]) was 0.7 µM (≈ 1.88 µg/mL) and the MIC (Acinetobacter baumannii [36]) was 0.7 µM (≈ 1.88 µg/mL). The MIC (Acinetobacter baumannii [37]) was 0.4 µM (≈ 1.07 µg/mL).
